INS promoter act – TRM-6 insulin promoter activation | hit rate 0.81% among 130,000 | TRM-6 cells (human fetal islet line), insulin promoter eGFP reporter, imaging; plate-scaled: unstimulated 0, stimulated control 100 | activation, % at 2 µM | AID 1296;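 active means activation at 2 µM above a set limit, confirmed on inspection of the cell images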;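 further: share of cells whose green reporter signal exceeds an intensity cutoff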
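Assay system: TRM-6 insulin promoter–eGFP reporter cells / Input: 1,000 cells per well / Medium: Low-glucose (5.5 mM) medium with tamoxifen / Also added: tamoxifen inducer, 0.75 µM, in seeding medium / Timing: overnight tamoxifen, then two-day compound incubation at 37 °C / Signal: automated fluorescence imaging of paraformaldehyde-fixed, Hoechst-counterstained cells, green channel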
Hits are given with their value; . = inactive; [ ] = remark or other dose. This is one part of a sample in which hits are shown more often than they occur.

SMILES | INS promoter act
C=CCSc1nc2ccccc2c2nc(-c3ccccc3)nn12 | .
O=C(/C=C/c1cccs1)NC(=S)NNC(=O)Cc1cccs1 | .
CCC(Oc1ccccc1)C(=O)Nc1ccsc1C(=O)OC (configuration not stated) | .
CC(C)c1ccccc1NS(=O)(=O)N(C)C | 380
CCOc1cc(C2NC(=O)NC(C)=C2C(=O)NCc2ccccc2)c(Cl)cc1O (configuration not stated) | .
COc1ccc(/C(O)=C2/C(=O)C(=O)N(CCN(C)C)C2c2cccnc2)cc1OC (configuration not stated) | .
Cc1ccc(CN2CCN(C(=O)c3ccco3)CC2)cc1 | 422.2
CN1C(=O)/C(=C/c2ccccc2OCc2cccc(F)c2)N(C)C1=S | .
COc1ccccc1NS(=O)(=O)c1cc([N+](=O)[O-])ccc1N/N=C/c1c(C)[nH]c2ccccc12 | 260
N/C(=N\OC(=O)CCCOc1ccccc1)c1ccncc1 | .
CCOC(=O)c1c(NC(C)=O)sc2c1CCC(C=NCCCN(CC)CC)=C2Sc1ccccc1 | .
CCC(CC)C(=O)NCCCCc1ccccc1 | .
Cc1ccc(/C=N/OC(=O)c2nn(C)cc2Cl)cc1 | .
Cc1ccc(C(=O)Nc2ccc3c(c2)OCO3)cc1 | .
Cc1nn(-c2ccccc2)c(C)c1/C=N/n1c(-c2ccc(Cl)cc2)n[nH]c1=S | .
Cn1c(CN2CCCC2)nc2cc(NC(=O)c3cccs3)ccc21 | .
COC(=O)C1=C(C)NC(=O)NC1c1ccc(-c2ccc(F)cc2)o1 (configuration not stated) | .
O=c1oc2cc(O)ccc2cc1-c1nc2c(s1)CCc1ccccc1-2 | 733
C=CCn1c(C)cc(C(=O)COC(=O)c2ccc3c(c2)NC(=O)CS3)c1C | .
CNc1nc(C)nc(-n2nc(C)cc2C)n1 | 660.0
OC(CN1CCN(c2ccccc2)CC1)Cn1c2ccccc2c2ccccc21 (configuration not stated) | .
COC(=O)C1=C(C)Nc2c(c(=O)n(C)c(=O)n2C)C1c1ccc(C)cc1 (configuration not stated) | .
COc1ccc(NS(=O)(=O)c2ccc(SC)cc2)c(OC)c1 | .
O=C(Cc1ccc(Br)cc1)N1CCN(c2ccccc2)CC1 | 467
CC(C)Oc1ccc(/C(O)=C2/C(=O)C(=O)N(CCN3CCOCC3)C2c2ccccc2)cc1 (configuration not stated) | .
SMILES | INS promoter act
COc1ccccc1NS(=O)(=O)c1cc(C)ccc1C | .
O=[N+]([O-])c1cc(CN2CCN(c3ccccc3)CC2)c(O)c2ncccc12 | 330.0
O=C(Nc1nc2c(F)cc(F)cc2s1)c1ccccn1 | .
O=C(Nc1ccc(Cl)cc1)OCCn1nnnc1C(c1ccccc1)N1CCOCC1 (configuration not stated) | 89
Cc1ccc(/C=C/C(=O)NCc2ccccn2)o1 | .
COc1cc(Cl)c(C)cc1NC(=O)CSc1ccc(NC(C)=O)cc1 | .
Cc1ccc(S(=O)(=O)/N=C(/Nc2c(C)n(C)n(-c3ccccc3)c2=O)c2ccccc2)cc1 | .
Cc1n[nH]c(=S)n1/N=C/c1ccc(OCc2ccc(Cl)cc2)cc1 | .
Cc1nn(-c2ccccc2)c(C)c1/C=N/NC(=O)c1cc(-c2ccccc2)n[nH]1 | 125
CCCc1cc(=O)oc2cc(Oc3ncccn3)ccc12 | 154
O=C(Nc1ccncc1)c1cccs1 | .
CCN(CC)C(=O)CSCc1cnn(-c2ccccc2)c1-n1cccc1 | .
CNC(=S)N(Cc1cccs1)Cc1cc2cc(OC)c(OC)cc2[nH]c1=O | .
COc1ccc(CNC(=O)C(c2ccc(C)cc2)N(Cc2cccs2)C(=O)c2ccc3c(c2)OCCO3)cc1 (configuration not stated) | .
COc1cc(-c2nc(Cc3c(F)cccc3Cl)no2)cc(OC)c1OC | .
CCN1CCN(C(c2cccs2)C(C)NS(=O)(=O)c2ccccc2)CC1 (configuration not stated) | .
CC1CC(C)CN(S(=O)(=O)c2cccc(C(=O)OCCN3CCCC3=O)c2)C1 (configuration not stated) | .
COc1ccc(N2CCN(C(=O)Cc3ccc(-n4c(=O)[nH]c5ccccc5c4=O)cc3)CC2)cc1 | .
Cc1ccc(C(=O)N/C(N)=N/c2nc3ccccc3o2)cc1 | .
O=C(NCCN1CCOCC1)c1cc2cc(Cl)cc(Cl)c2oc1=O | .
Clc1ccc2oc(-c3ccccc3)cc(=NCCCN3CCOCC3)c2c1 | 321
COc1ccc(-n2cc(CNCCc3cnc[nH]3)c(-c3cccc(F)c3)n2)cc1 | .
CC(=O)Nc1ccc(S(=O)(=O)NCc2csc(-c3cccnc3)n2)cc1 | .
O=C(CSc1ccc(Cl)cc1)Nc1ccccc1N1CCN(C(=O)c2ccccc2)CC1 | .
O=C(N1CCCCCC1)N1CCN(C(=O)N2CCOCC2)CC1 | 488
SMILES | INS promoter act
CCOc1ccc(NS(=O)(=O)c2ccc(NC(=S)NC(C)=O)cc2)cc1 | .
O=C(CSCc1ccccc1)N1CCN(c2ccccc2)CC1 | .
CN(C)C=Nc1c(Br)cc(Br)c2nonc12 | 203.0
FC(F)(F)c1nnc(-c2ccccc2)nc1N1CCOCC1 | .
CC(Oc1ccc(-n2cnnn2)cc1)C(=O)O (configuration not stated) | .
COc1ccc(/C=N/NS(=O)(=O)c2ccccc2)cc1OS(=O)(=O)c1ccc(C)cc1 | .
O=C(NC1CCCCC1)C(c1cccs1)N(C(=O)c1ccccn1)c1ccccc1 (configuration not stated) | .
Cc1nn(-c2nnc(NC3CCCCC3)nn2)c(C)c1Br | .
CC(C(=O)OCC(=O)Nc1cccc(S(=O)(=O)N2CCOCC2)c1)N1C(=O)c2ccccc2C1=O (configuration not stated) | .
COc1ccc(NC(=O)COC(=O)CCCN2C(=O)c3ccccc3C2=O)cc1Cl | .
COCC(=O)Nc1nc(-c2ccc(C)cc2)c(C)s1 | .
O=C1N/C(=N\c2ccccn2)SC1Cc1ccc(Cl)cc1 (configuration not stated) | 450.0
O=C(NN1C(=O)c2ccccc2NC1c1ccccn1)c1ccc([N+](=O)[O-])cc1 (configuration not stated) | .
O=S(=O)(c1ccc(OCC(O)CN2CCN(c3ccccc3)CC2)cc1)N1CCOCC1 (configuration not stated) | .
COc1cc2[nH]ccc(=O)c2cc1OC | .
Cc1ccc(C(NC(=O)c2ccccc2)C(Cl)(Cl)Cl)cc1 (configuration not stated) | .
CC(=O)NC1(c2ccc(F)cc2)CCN(C(=O)Nc2ccc(F)cc2F)CC1 | .
Cc1ccc(C(=O)O)cc1-c1ccc(C=C2C(=O)c3ccccc3C2=O)o1 | .
O=[N+]([O-])c1cccc(/C=N/Nc2nc(N3CCCCC3)nc(N3CCCCC3)n2)c1 | .
O=C(NC1CCCc2ccccc21)C1CCN(c2nnc(-n3cccc3)s2)CC1 (configuration not stated) | 185.7
COc1ccc(C2=[N+](C)CCn3cccc32)c(OC)c1 | .
C/C(=N\NC(=O)c1ccc(Cl)c(S(=O)(=O)Nc2ccccc2Cl)c1)c1ccncc1 | .
Cc1occc1C(=O)N1CCN(Cc2ccccc2)CC1 | .
O=C(COC(=O)c1ccccc1OCc1ccc(Cl)cc1)NC1CC1 | .
COc1ccc(N2CCN(CCNC(=O)C3CCN(S(=O)(=O)c4cccs4)CC3)CC2)cc1 | .
Cc1cc(OCC(=O)N2CCOCC2)cc2oc(=O)c3ccccc3c12 | 423.5
Cc1cc(C)c(OCCN2C(=O)NC(C)(C)C2=O)c(Cl)c1 | .

Compound activity: PubChem, Columbia University Molecular Screening Center
